ChEMBL document CHEMBL4765245 (Eur J Med Chem, 2020)

Legend:
HeLa = test: Cytotoxicity against human HeLa cells assessed as reduction in cell viability incubated for 72 hrs measured by crystal violet based micro plate reader method; conditions: hela, 72 h
Procedure, shortened: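 Two-day-old confluent HeLa Ohio monolayers exposed to half-log dilutions (100 μM downward) in 2% FCS medium for 72 h at 37 °C, 5% CO2. Cells fixed and stained with crystal violet/formalin, dye eluted with acidified citrate-ethanol, OD read at 550/630 nm. Viability expressed relative to six mock-treated controls; CC50 is the mean of at least 3 tests.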

Coxsackievirus B3 [1] = test: Antiviral activity against Coxsackievirus B3 Nancy infected in human HeLa cell line assessed as inhibition of virus-induced cytopathic effect measured after 48 hrs by crystal violet uptake assay; assay type: functional, organism-based; conditions: Enterovirus B, Nancy, HeLa, 48 h; read-out: IC50
Procedure, shortened: (§1)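 HeLa Ohio monolayers, 2 days old and confluent, in MEM with 2% FCS. Serial half-log compound dilutions from 100 μM were added just before CVB3 infection. Activity was calculated per Pauwels against six cell and six virus controls; mean IC50 from ≥3 experiments.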

Coxsackievirus B3 [2] = test: Antiviral activity against wild type Coxsackievirus B3 97927 infected in human HeLa cell line assessed as inhibition of virus-induced cytopathic effect measured after 48 hrs by crystal violet uptake assay; assay type: functional, organism-based; conditions: Enterovirus B, 97927, HeLa, 48 h; read-out: IC50
Procedure, shortened: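 Coxsackievirus B3 infection of 2-day-old HeLa Ohio monolayers in 2% FCS medium. Half-log dilutions from 100 μM added just before infection; guanidine hydrochloride served as positive control. Antiviral activity calculated per Pauwels; IC50 is the mean of at least 3 separate tests.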

Coxsackievirus B3 [3] = test: Antiviral activity against pleconaril-resistant Coxsackievirus B3 97927 11207K/I1092 mutant infected in human HeLa cell line assessed as inhibition of virus-induced cytopathic effect measured after 48 hrs by crystal violet uptake assay; assay type: functional, organism-based; conditions: read-out: IC50; procedure, shortened: as §1
Coxsackievirus B3 [4] = test: Antiviral activity against pleconaril-resistant Coxsackievirus B3 97927 11207M/I1092 mutant infected in human HeLa cell line assessed as inhibition of virus-induced cytopathic effect measured after 48 hrs by crystal violet uptake assay; assay type: functional, organism-based; procedure, shortened: as §1
Coxsackievirus B3 [5] = test: Antiviral activity against pleconaril-resistant Coxsackievirus B3 97927 11207T/I1092 mutant infected in human HeLa cell line assessed as inhibition of virus-induced cytopathic effect measured after 48 hrs by crystal violet uptake assay; assay type: functional, organism-based; conditions: read-out: IC50; procedure, shortened: as §1
rhinovirus A2 = test: Antiviral activity against Rhinovirus A2 infected in human HeLa cell line assessed as inhibition of virus-induced cytopathic effect measured after 72 hrs by crystal violet uptake assay; assay type: functional, organism-based; conditions: Rhinovirus A, HeLa, 72 h; read-out: IC50
Procedure, shortened: (§2)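 HeLa Ohio monolayers, 1 day old, in 2% FCS medium. Compound added as serial half-log dilutions from 100 μM immediately before rhinovirus infection. Activity calculated per Pauwels; IC50 is the mean of at least 3 experiments.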

rhinovirus B5 = test: Antiviral activity against Rhinovirus B5 infected in human HeLa cell line assessed as inhibition of virus-induced cytopathic effect measured after 72 hrs by crystal violet uptake assay; assay type: functional, organism-based; conditions: Rhinovirus B, HeLa, 72 h; read-out: IC50
Procedure, shortened: as §2, with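 “infection. CPE read at 72 h by crystal violet staining, elution and OD 550/630 nm, with six cell and six virus controls per plate.” for “infection.”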

rhinovirus B14 = test: Antiviral activity against Rhinovirus B14 infected in human HeLa cell line assessed as inhibition of virus-induced cytopathic effect measured after 72 hrs by crystal violet uptake assay; assay type: functional, organism-based; conditions: Rhinovirus B, HeLa, 72 h; read-out: IC50; procedure, shortened: as §2
[6] = Selectivity index, ratio of CC50 for human HeLa cells to IC50 for Coxsackievirus B3 Nancy infected in HeLa cell line assessed as inhibition of virus-induced cytopathic effect; assay type: toxicity; conditions: read-out: Selectivity Index
Procedure, shortened: (§3)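 SI calculated as CC50/IC50. Cytotoxicity: 2-day-old confluent HeLa Ohio monolayers were exposed to half-log dilutions from 100 μM in 2% FCS MEM for 72 h at 37 °C, then crystal violet stained, eluted and read at 550/630 nm. Antiviral: compound added just before CVB3 infection of 2-day-old HeLa; CPE scored by crystal violet at 48 h (Pauwels formula). Means from ≥3 tests each.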

[7] = Selectivity index, ratio of CC50 for human HeLa cells to IC50 for Coxsackievirus B3 97927 wild type infected in HeLa cell line assessed as inhibition of virus-induced cytopathic effect; assay type: toxicity; conditions: read-out: Selectivity Index; procedure, shortened: as §3
[8] = Selectivity index, ratio of CC50 for human HeLa cells to IC50 for pleconaril-resistant Coxsackievirus B3 97927 11207K/I1092 mutant infected in HeLa cell line assessed as inhibition of virus-induced cytopathic effect; assay type: toxicity; conditions: read-out: Selectivity Index; procedure, shortened: as §3
[9] = Selectivity index, ratio of CC50 for human HeLa cells to IC50 for pleconaril-resistant Coxsackievirus B3 97927 11207M/I1092 mutant infected in HeLa cell line assessed as inhibition of virus-induced cytopathic effect; assay type: toxicity; conditions: read-out: Selectivity Index; procedure, shortened: as §3
[10] = Selectivity index, ratio of CC50 for human HeLa cells to IC50 for pleconaril-resistant Coxsackievirus B3 97927 11207T/I1092 mutant infected in HeLa cell line assessed as inhibition of virus-induced cytopathic effect; assay type: toxicity; conditions: read-out: Selectivity Index; procedure, shortened: as §3
[11] = Selectivity index, ratio of CC50 for human HeLa cells to IC50 for Rhinovirus A2 infected in HeLa cell line assessed as inhibition of virus-induced cytopathic effect; assay type: toxicity; conditions: read-out: Selectivity Index
[12] = Selectivity index, ratio of CC50 for human HeLa cells to IC50 for Rhinovirus B5 infected in HeLa cell line assessed as inhibition of virus-induced cytopathic effect; assay type: toxicity; conditions: read-out: Selectivity Index
[13] = Selectivity index, ratio of CC50 for human HeLa cells to IC50 for Rhinovirus B14 infected in HeLa cell line assessed as inhibition of virus-induced cytopathic effect; assay type: toxicity; conditions: read-out: Selectivity Index
[14] = Elimination rate constant in Balb/c mouse at 100 mg/kg, IG measured upto 7 hrs by HPLC-MS method; assay type: ADME, organism-based; conditions: in vivo, po
Procedure, shortened: (§4)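 Male BALB/c mice (~20 g), food withheld 1 h before and after dosing; single 100 mg/kg intragastric dose as suspension in 0.5% CMC with one drop Tween-80. Blood taken at 0.5, 1, 2, 3, 5, 7 h (3 animals per time point); plasma MeCN-precipitated, HPLC-MS (ESI positive). Non-compartmental analysis: AUC by trapezium with extrapolation; CL = dose/AUC; Vd = CL/kel.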

[15] = Mutagenicity in Escherichia coli PQ37 at 10 mg/ml by SOS-chromotest; assay type: toxicity
[16] = Genotoxicity in Escherichia coli PQ37 assessed as zone of inhibition at 10 mg/ml measured on day 3 by SOS-chromo0test relative to control; assay type: toxicity; conditions: 72 h, time 3 day
[17] = AUC (0 to infinity) in Balb/c mouse at 100 mg/kg, IG measured upto 7 hrs by HPLC-MS method; assay type: ADME, organism-based; set-up: route […], dose 100 mg/kg, time <=7; conditions: in vivo, po; procedure, shortened: as §4
[18] = Clearance in Balb/c mouse at 100 mg/kg, IG measured upto 7 hrs by HPLC-MS method; assay type: ADME, organism-based; conditions: in vivo, po; procedure, shortened: as §4
[19] = Volume of distribution in Balb/c mouse at 100 mg/kg, IG measured upto 7 hrs by HPLC-MS method; assay type: ADME, organism-based; conditions: in vivo, po; procedure, shortened: as §4

Cc1cc(-c2noc(C(F)(F)F)n2)ccc1OCCCc1cc(C(=O)N(C)C)no1
CC50 (HeLa): 13400 nM
IC50 (Coxsackievirus B3 [1]): 2760 nM
IC50 (Coxsackievirus B3 [2]): 20 nM
IC50 (Coxsackievirus B3 [3]): 4790 nM
IC50 (Coxsackievirus B3 [4]): 10 nM
IC50 (Coxsackievirus B3 [5]): 10 nM
IC50 (rhinovirus A2): 860 nM
IC50 (rhinovirus B5): 5250 nM
IC50 (rhinovirus B14): 90 nM
selectivity ratio [6]: 4.9
selectivity ratio [7]: 669
selectivity ratio [8]: 2.8
selectivity ratio [9]: 1340
selectivity ratio [10]: 1340
selectivity ratio [11]: 15.6
selectivity ratio [12]: 2.6
selectivity ratio [13]: 149
Kel [14]: 0.4373 h⁻¹
Activity [15]: Non-Toxic
inhibition zone (IZ) [16]: 0 mm
AUC [17]: 3015.5 ng·h/mL
clearance [18]: 0.66 L/h
Vd [19]: 1.52 L
